Where “and” joins values, the source holds several entries; their conditions need not be identical. Identical values can stand only once. Like-named read-outs stand apart in the source and are kept apart here. Marks after values point to notes of the source that are not given here.

Results on four molecules are retold here after paper PMC8367020 (Journal of the American Chemical Society, 2021).

In experiment [1] the target is T1, hOAT (Homo sapiens, UniProt P04181).
T1 sequence (P04181 26-439): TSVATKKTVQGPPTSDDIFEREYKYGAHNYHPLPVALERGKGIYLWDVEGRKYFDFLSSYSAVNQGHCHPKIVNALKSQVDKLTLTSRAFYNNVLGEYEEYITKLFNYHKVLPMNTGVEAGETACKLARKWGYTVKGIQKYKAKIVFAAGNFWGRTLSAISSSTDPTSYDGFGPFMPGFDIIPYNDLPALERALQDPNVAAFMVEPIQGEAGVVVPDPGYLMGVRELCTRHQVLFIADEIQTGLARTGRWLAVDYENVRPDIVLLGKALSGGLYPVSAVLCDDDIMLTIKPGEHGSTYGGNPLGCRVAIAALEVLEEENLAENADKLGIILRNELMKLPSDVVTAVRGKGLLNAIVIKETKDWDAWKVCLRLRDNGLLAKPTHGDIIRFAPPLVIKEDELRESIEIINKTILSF
The experiment can be described thus: Time-dependent inactivation kinetics of hOAT. The class given is biochemical.

For experiment [2], the target named is T2, GABA-AT (Sus scrofa, UniProt P80147). The following applies: cited from earlier work.
T2 sequence (P80147 29-500): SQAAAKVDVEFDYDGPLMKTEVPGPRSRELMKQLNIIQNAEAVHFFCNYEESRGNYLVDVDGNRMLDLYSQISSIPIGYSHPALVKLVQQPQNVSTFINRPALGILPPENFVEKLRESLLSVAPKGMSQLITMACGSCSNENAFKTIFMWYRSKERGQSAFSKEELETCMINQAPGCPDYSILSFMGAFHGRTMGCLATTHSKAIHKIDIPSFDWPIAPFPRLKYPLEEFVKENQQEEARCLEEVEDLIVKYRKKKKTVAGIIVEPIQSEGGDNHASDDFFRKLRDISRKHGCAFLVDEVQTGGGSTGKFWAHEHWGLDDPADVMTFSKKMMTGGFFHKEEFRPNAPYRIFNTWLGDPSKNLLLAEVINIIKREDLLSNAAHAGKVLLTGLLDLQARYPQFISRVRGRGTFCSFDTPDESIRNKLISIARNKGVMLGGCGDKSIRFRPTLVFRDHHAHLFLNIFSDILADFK
The target of experiment [3] is T2, GABA-AT. The experiment can be described thus: Reversible inhibition of GABA-AT. In kind it is biochemical. The following applies: Ki = IC50/(1+[S]/Km).
Experiment [4] concerns aspartate aminotransferase (Asp-AT). The following applies: up to 4 mM; cited from earlier work.
Experiment [5] concerns the target T1, hOAT. The following applies: cited from earlier work.
In experiment [6] the test system is alanine aminotransferase (Ala-AT). The following applies: up to 4 mM; cited from earlier work.
The subject of experiment [7] is human-derived HCC mouse model. The following applies: 0.1 and 1.0 mg/kg; po; cited from earlier work.
Experiment [8] deals with T1, hOAT. As to conditions: cited from earlier work. This is another data set of the same source.
For experiment [9], the target named is T1, hOAT. The following applies: cited from earlier work. This is another data set of the same source.
The target of experiment [10] is T1, hOAT. Description: 48-hour time-dependent dialysis of inactivated hOAT. In kind it is biochemical. As to conditions: 48-hour dialysis against buffer with excess PLP and α-KG.
The subject of experiment [11] is aspartate aminotransferase (Asp-AT). The experiment can be described thus: Inhibition of Asp-AT. The class given is biochemical. As to conditions: at concentrations up to 10 mM.
The target of experiment [12] is T1, hOAT. Description: Stopped-flow transient-state spectrophotometry of hOAT reacting with 6. In kind it is biochemical. Summed up:
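Stopped-flow at 10 °C. hOAT (6.94 µM final) was mixed with the test compound (e.g. 1040 µM final; several concentrations). CCD absorbance at 250–800 nm over 0.0137–9843 s came from spliced, averaged short- and long-time datasets, deconvolved by SVD. The 420 nm traces were fitted to three exponentials, and first-phase kobs was fitted against concentration. Quinonoid accumulation assumed ε ~30 mM−1cm−1.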

The test system of experiment [13] is alanine aminotransferase (Ala-AT). Description: Inhibition of Ala-AT. The class given is biochemical. As to conditions: at concentrations up to 10 mM.
Experiment [14] addresses T1, hOAT. The experiment can be described thus: Denaturing intact protein mass spectrometry of hOAT inactivated by 6. The class given is binding. The method in brief:
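Intact hOAT fully inactivated by the test compound was analysed by denaturing intact-protein mass spectrometry, with untreated hOAT run alongside as a control. The added mass was read as the shift from the unmodified protein and compared with theoretical adduct masses.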

The target of experiment [15] is T1, hOAT. The experiment can be described thus: Partition ratio determination with hOAT. In kind it is biochemical. The following applies: in the presence of α-KG, partition ratio = turnover number −1.
Setting [16] is: hOAT inactivation, mean and standard error.

Consider `N[C@H]1C[C@@H](C(=O)O)CC1=C(C(F)(F)F)C(F)(F)F` [Compound 1, (1S,3S)-3-amino-4-(hexafluoropropan-2-ylidenyl)cyclopentane-1-carboxylic acid], for which, in experiment [1] (hOAT inactivation efficiency), the kinact/KI (usually the maximal inactivation rate divided by the concentration that gives half of it) was found to be 16.7 ± 6.7 M⁻¹ s⁻¹. The Ki in experiment [1] (setting [16]) was 0.09 ± 0.03 mM; in experiment [2] (GABA-AT, weak reversible inhibition) it was 4.2 mM; in experiment [3], 5.2 ± 0.6 mM. In addition, the kinact (commonly the maximal first-order rate at which the target is inactivated) in experiment [1] (setting [16]) was found to be 0.09 ± 0.01 min⁻¹. For the same molecule, the “inhibition of GABA-AT (in words)” value in [2] (preliminary screening) is recorded as “millimolar reversible inhibition”. Besides, the “inhibition of Asp-AT” value in [4] is on record as “no inhibition”. In experiment [5], the Partition ratio is reported as 12 ± 1^b. In experiment [6], the “inhibition of Ala-AT” value was “no inhibition”. The “serum AFP levels” value in [7] was “remarkably decreased”. Besides, in [7], the tumor growth entry is “inhibited tumor growth”. In [8], the Fluoride ion release is listed as 79 ± 2^b eq.
`N[C@H]1C=C(C(=O)O)CCC1(F)F` [Compound 2, (S)-3-amino-4,4-difluorocyclohex-1-enecarboxylic acid, reference compound]: in experiment [9] (versus compound 1), the “improvement in inactivation efficiency (kinact/KI) against hOAT compared to 1” value was 23 fold.
`N[C@H]1C[C@@H](C(=O)O)CC1(F)F` [Compound 4, (1R,4S)-4-amino-3,3-difluorocyclopentanecarboxylic acid]: the values for the Ki in experiment [1] and in experiment [9] (hOAT inactivation) were 4 ± 1 mM and 7.8 mM, respectively.
Consider `N[C@H]1C=C(C(=O)O)CC1(F)F` [Compound 6, (S)-3-amino-4,4-difluorocyclopent-1-enecarboxylic acid], for which, in experiment [1], the Ki stood at 0.06 ± 0.03 mM and the kinact/KI was 21.7 M⁻¹ s⁻¹. Besides, the “improvement in inactivation efficiency (kinact/KI)” value in [1] (6 versus 4, hOAT) was 400 fold. Besides, in experiment [10], the “residual activity of hOAT after dialysis” value is “unchanged”. For the same molecule, the “inhibition of Asp-AT” value in experiment [11] is “did not show noticeable inhibition”. In addition, the “rate of quinonoid decay” value in [12] worked out at 0.09 s⁻¹. In addition, the “rate of second external aldimine formation (bimolecular)” value in experiment [12] (420 nm) stood at 6200 M⁻¹ s⁻¹. Further, in experiment [12] (external aldimine decay with increase at ~275 nm), the “rate constant of final phase” value amounted to 0.007 s⁻¹. In addition, the “rate of quinonoid species accumulation” value in experiment [12] (~560 nm) was determined as 0.4 s⁻¹. Also, the “inhibition of Ala-AT” value in experiment [13] was “did not show noticeable inhibition”. Further, in [14] (denaturing MS conditions at pH 2.5), the “hOAT in apo-enzyme state” value is “approximately 84%”. Moreover, the hOAT covalently modified in experiment [14] (denaturing MS, hOAT fully inactivated by 6, mass increase 370.07 Da) is ~ 16%. The Partition ratio in experiment [15] was 34 and 34 ± 0.
